Measured values as given in publication PMC4627538 (Journal of Diabetes Investigation, 2015).
Bridge positions count the residues as written; N and C are the ends. Ends that are not written are not given here.

Columns and labels:
[1] = tested on: maltase glucoamylase (MGAM); assay: Phage ELISA, binding of phage clones to MGAM; design: species or system rat; settings: displayed on phage, judged from ELISA signals, Figure 1
[2] = tested on: background proteins (BSA and anti-MGAM antibodies); assay: Phage ELISA, binding of phage clones to background
Outline: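 Wells coated overnight at 4°C with anti-MGAM antibodies (5 µg/mL) in PBS, blocked 90 min at room temperature with 2% BSA/PBS, with no MGAM added. 5×10^9 pfu of each phage clone in 0.05% PBST incubated 60 min, then washed five times with 0.1% PBST. Bound phage detected with HRP anti-M13 monoclonal antibody and TMB at A450. Triplicates, mean ± SD.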

Sequence | affinity towards the target (MGAM), comparison between phage clones [1] | binding of phage clones to background proteins [2]
CGHHHRDYC (disulfide 1-9 (inferred)) [C2] | higher affinity towards the target than those obtained with specific elution | lower background binding
CTHYGFRGC (disulfide 1-9 (inferred)) [C1] | higher affinity towards the target than those obtained with specific elution | lower background binding
